Article PMC5496795 (Clinical cancer research : an official journal of the …, 2017)

Tests used:
[1] = tested on: GRPr-expressing prostate cancer xenografts; conditions: in vivo; cited from earlier work
[2] = tested on: PC-3 xenografts; assay: Combination therapy, tumor growth of PC-3 xenografts; assay type: in vivo, athymic nude male mice; conditions: PC-3 tumor bearing animals
How it was run: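 PC-3 cells (5 ×10⁶ in 1:1 media/Matrigel) were implanted in the shoulder of 6–8-week-old males. At about 100 mm³ the mice were randomised to four arms: sham (i.v. saline plus illumination), VTP, radiolabelled peptide (14.8 MBq retro-orbital i.v.), or both. For VTP, 4 h after the peptide, the photosensitizer (9 mg/kg, i.v. bolus, in 5% dextran) was followed immediately by 10 min of 755 nm laser to the tumour plus a 1 mm rim. Tumours were measured by caliper twice weekly to 34 days.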

[3] = tested on: PC-3 tumors; assay: Histology/IHC of PC-3 tumors; assay type: in vivo, athymic nude male mice
How it was run: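 PC-3 xenograft tumours were taken after treatment, fixed in 10% buffered formalin, paraffin-embedded and cut at 5 micron. Sections were stained with anti-mouse CD31 antibody for vessel density and by TUNEL for cell death. VTP was an i.v. photosensitizer (9 mg/kg) followed immediately by 10 min of 755 nm laser illumination of the tumour area.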

[4] = tested on: localized prostate cancer; conditions: published trial data in localized prostate cancer; ref not given; cited from earlier work

Compound | Fraction of delivered radioactivity washed out at 24 hours p.i. [1] | Time of optimal tumor uptake post injection [1] | Animals remaining tumor free at 34 days post treatment [2] | Vessel density in PC-3 tumors (IHC anti-CD31) ([3]; 24 hours post VTP treatment, compared to control tumors) | TUNEL staining of tumors (cell death) ([3]; PC-3 tumors, post VTP treatment) | Cases with absent evidence of cancer (local tumor ablation) [4]
^111In-DOTA-PEG4-D-Phe-Gln-Trp-Ala-Val-Gly-His-Sta-Leu-NH2 [^111In-DOTA-AR] | about 2/3 | 1 to 4 h |  |  |  | 
CC[C@H]1c2cc3[n-]c(c(CC(=O)OC)c4nc(cc5[n-]c(cc(n2)[C@@H]1C)c(C(C)=O)c5C)[C@@H](C)[C@@H]4CCC(=O)[O-])c(C(=O)NCCS(=O)(=O)[O-])c3C.[H+].[H+].[Pd+2] [VTP] |  |  | 2/12 | markedly reduced vessel density | stained positive | 80%
